Legend:
[1] = target: Protein farnesyltransferase (Mus musculus, UniProt Q61239+Q8K2I1); assay: Inhibition of H-Ras farnesylation expressed in mouse NIH3T3 cells; format: functional, cell-based
Outline: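 Oncogenic H-Ras-transformed NIH3T3 cells were treated with a range of inhibitor concentrations. Detection used peroxidase-conjugated secondary antibodies and enhanced chemiluminescence. IC50 is the mean of three independent assays ± SD unless stated otherwise.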

[2] = species on record: Homo sapiens; assay: Selectivity ratio of IC50 for human geranylgeranyltransferase-1 to IC50 for human farnesyltransferase
[3] = target: Protein farnesyltransferase (Homo sapiens, UniProt P49354+P49356); assay: Inhibition of human farnesyltransferase assessed as incorporation of [3H]FPP into H-Ras-CVLS; format: protein-complex assay
Outline: (§1)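 In vitro radiometric assay measuring transfer of [3H]FPP (FTase) or [3H]GGPP (GGTase-I) onto recombinant H-Ras-CVLS or H-Ras-CVLL, respectively.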

[4] = target: Geranylgeranyl transferase type 1 (Mus musculus, UniProt Q61239+Q8BUY9); assay: Inhibition of Rap1A geranylgeranylation expressed in mouse NIH3T3 cells; format: functional, cell-based
Outline: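 Oncogenic H-Ras-transformed NIH3T3 cells were treated with a range of inhibitor concentrations. […] Detection used peroxidase-conjugated secondary antibodies and enhanced chemiluminescence. IC50 is the mean of three independent assays ± SD unless stated otherwise.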

[5] = target: Geranylgeranyl transferase type I (Homo sapiens, UniProt P49354+P53609); assay: Inhibition of human geranylgeranyltransferase-1 assessed as incorporation of [3H]GGPP into H-Ras-CVLL; format: protein-complex assay; outline: as §1

| SMILES | IC50 [1] [µM] | Selectivity ratio [2] | IC50 [3] [µM] | IC50 [4] [µM] | IC50 [5] [µM] |
| --- | --- | --- | --- | --- | --- |
| Cn1cnc(S(=O)(=O)N(CCN(Cc2cncn2C)c2ccc(C#N)cc2)Cc2cccc(C#N)c2)c1 | 5 |  | 0.078 | > 10 |  |
| Cn1cnc(S(=O)(=O)N(CCN(Cc2cncn2C)c2ccc(Br)cc2)Cc2ccccc2)c1 | 1.6 | 6.7 |  | > 10 |  |
| C#CCN(CCN(Cc1cncn1C)c1ccc(C#N)cc1)S(=O)(=O)c1cn(C)cn1 |  | > 14 | 0.72 | > 10 | > 10 |
| Cn1cnc(S(=O)(=O)N(CCN(Cc2cncn2C)c2c(F)cc(C#N)cc2F)CC2CCN(c3ncccn3)CC2)c1 |  | > 34 | 0.29 |  | > 10 |
| Cc1ccc(CN(CCN(Cc2cncn2C)c2ccc(C#N)cc2)S(=O)(=O)c2cn(C)cn2)cc1 | 2 |  | 0.37 | > 10 | 0.58 |
| Cn1cncc1CN(CCN(Cc1ccccc1)S(=O)(=O)C1CC1)c1ccc(C#N)cc1 |  | 65 |  |  |  |
| Cn1cnc(S(=O)(=O)N(CCN(Cc2cncn2C)c2ccc(C(=O)O)cc2)Cc2ccccc2)c1 |  |  | > 10 |  | > 10 |
| CCCS(=O)(=O)N(CCN(Cc1cncn1C)c1ccc(C#N)cc1)Cc1ccccc1 | 0.07 | 85 |  | > 10 |  |
| Cn1cnc(S(=O)(=O)N(CCN(Cc2cnc[nH]2)c2ccccc2)Cc2ccccc2)c1 | > 10 |  |  | > 10 | > 10 |
| Cn1cnc(S(=O)(=O)N(CCN(Cc2cnc[nH]2)c2ccc(Br)cc2)Cc2ccccc2)c1 | 5.7 |  |  | > 10 |  |
| Cn1cncc1CN(CCN(CC1CCCCC1)S(=O)(=O)c1ccccn1)c1ccc(C#N)cc1F | 0.0887 | 2.1 |  | 2.7 |  |
| Cn1cnc(S(=O)(=O)N(Cc2ccccc2)[C@H]2CC[C@@H](N(Cc3cncn3C)c3ccc(C#N)cc3)C2)c1 (racemic) |  | > 15 | 0.65 |  | > 10 |
| Cc1c(CN(CCN(Cc2cncn2C)c2ccc(C#N)cc2)S(=O)(=O)c2cn(C)cn2)cnn1C |  |  | 5.3 |  | > 10 |
| Cn1cnc(S(=O)(=O)N(CCN(Cc2cncn2C)c2ccc(C#N)cn2)CC2CCN(c3ncccn3)CC2)c1 |  | > 91 | 0.11 |  | > 10 |
| Cn1cnc(S(=O)(=O)N(CCN(Cc2cncn2C)c2ccc(C#N)cc2F)CC2CCN(c3ncccn3)CC2)c1 |  | > 156 | 0.064 |  | > 10 |
| Cn1cnc(S(=O)(=O)N(CCN(Cc2cncn2C)c2ccc(C#N)cc2)CC2CCN(C(=O)OC(C)(C)C)CC2)c1 | > 2 | > 2.7 |  | > 2 | > 10 |
| Cn1cnc(S(=O)(=O)N(CCN(Cc2c[nH]cn2)c2ccccc2)Cc2ccccc2)c1 |  | 1.6 |  |  |  |
| Cn1cnc(S(=O)(=O)N(CCN(Cc2cncn2C)c2ccc(C(N)=O)cc2)Cc2ccccc2)c1 |  | > 2 | 5.3 |  | > 10 |
| Cn1cnc(S(=O)(=O)N(CCN(Cc2cncn2C)c2ccc(C#N)nc2)CC2CCN(c3ncccn3)CC2)c1 |  |  | 0.52 |  | > 10 |
| Cn1cnc(S(=O)(=O)N(Cc2ccccc2)[C@@H]2CCC[C@@H]2N(Cc2cncn2C)c2ccc(C#N)cc2)c1 (racemic) |  | > 10 | 1 |  | > 10 |
| Cn1cnc(S(=O)(=O)N(CCN(Cc2c[nH]cn2)c2ccc(Br)cc2)Cc2ccccc2)c1 |  | 6 |  |  |  |

Second part, the compound after the results:

| IC50 [1] [µM] | Selectivity ratio [2] | IC50 [3] [µM] | IC50 [4] [µM] | IC50 [5] [µM] | SMILES |
| --- | --- | --- | --- | --- | --- |
| 0.5 | 200 | 0.05 | > 10 | 10 | Cn1cncc1CN(CCN(Cc1ccccc1)S(=O)(=O)c1cccs1)c1ccc(C#N)cc1 |
| > 10 | > 14 | 0.054 | > 10 | > 10 | C=CCN(CCN(Cc1cncn1C)c1ccc(C#N)cc1)S(=O)(=O)c1cn(C)cn1 |
| 0.4 | 14 | 0.067 | > 10 | 0.94 | Cn1cnc(S(=O)(=O)N(CCN(Cc2cncn2C)c2ccc(C#N)cc2)Cc2ccsc2)c1 |
| 0.4 | 2.6 | 2.3 | > 10 | 5.9 | Cn1cnc(S(=O)(=O)N(CCN(Cc2cncn2C)c2ccc(C#N)cc2)Cc2cccs2)c1 |
|  | > 16 | 0.62 |  | > 10 | Cn1cnc(S(=O)(=O)N(CCN(Cc2cncn2C)c2ncc(C#N)cn2)CC2CCN(c3ncccn3)CC2)c1 |
|  | 0.9 | 5.4 |  | 4.9 | Cn1cnc(S(=O)(=O)N(CCN(Cc2cncn2C)c2ccc(C(=O)OC(C)(C)C)cc2)Cc2ccccc2)c1 |
|  |  | 0.16 | > 10 | 10 | CN(C)c1cccc2c(S(=O)(=O)N(CCN(Cc3cncn3C)c3ccc(C#N)cc3)Cc3ccccc3)cccc12 |
| 0.268 | 1.5 | 0.4 | 6.2 | 0.61 | Cn1cncc1CN(CCN(CC1CCCCC1)S(=O)(=O)c1ccccn1)c1ccc(C#N)cc1 |
| 4.3 | 17 | 0.03 | > 10 | 0.51 | Cn1cnc(S(=O)(=O)N(CCN(Cc2cncn2C)c2ccc(C#N)cc2)CCn2cccc2)c1 |
|  |  | 0.55 |  | > 10 | Cn1cnc(S(=O)(=O)N(CCN(Cc2cncn2C)c2ccc(C#N)cc2Cl)CC2CCN(c3ncccn3)CC2)c1 |
| > 10 |  | 0.072 | > 10 | > 10 | Cn1cnc(S(=O)(=O)N(CCN(Cc2cncn2C)c2ccc(C#N)cc2)Cc2ccncc2)c1 |
|  | 18 | 0.49 |  | 8.75 | Cn1cnc(S(=O)(=O)N(CCN(Cc2cncn2C)c2c(F)c(F)c(C#N)c(F)c2F)CC2CCN(c3ncccn3)CC2)c1 |
| 5 | 4.3 | 1.7 | > 10 | 7.3 | Cn1cnc(S(=O)(=O)N(CCN(Cc2cncn2C)c2ccc(C#N)cc2)Cc2ccc(-c3ccccc3)cc2)c1 |
|  | 0.7 | 6.85 |  | 5 | Cn1cnc(S(=O)(=O)N(CCN(Cc2cncn2C)c2ccc(-c3ccccc3)cc2)Cc2ccccc2)c1 |
|  | 41 | 0.23 |  | 9.4 | Cn1cnc(S(=O)(=O)N(CCN(Cc2cncn2C)c2ccc(C#N)c(F)c2)CC2CCN(c3ncccn3)CC2)c1 |
|  | 11 | 0.42 |  | 4.6 | Cn1cnc(S(=O)(=O)N(CCCN(Cc2cncn2C)c2ccc(C#N)cc2)Cc2ccccc2)c1 |
| 1.9 |  |  | > 10 | 2.7 | Cn1cnc(S(=O)(=O)N(CCN(Cc2cncn2C)c2ccc(C#N)cc2)Cc2ccccc2)c1 |
|  | 19 | 0.38 |  | 7.05 | Cn1cnc(S(=O)(=O)N(Cc2ccccc2)[C@@H]2CC[C@@H](N(Cc3cncn3C)c3ccc(C#N)cc3)C2)c1 (racemic) |
| 0.09 |  | 0.025 | > 10 | 0.82 | Cn1cncc1CN(CCN(Cc1ccccc1)S(=O)(=O)c1ccccn1)c1ccc(C#N)cc1 |
|  | 20 | 0.45 |  | 9.15 | Cn1cnc(S(=O)(=O)N(Cc2ccccc2)[C@H]2CCC[C@@H]2N(Cc2cncn2C)c2ccc(C#N)cc2)c1 (racemic) |
